For 37 compounds, EC50 and CC50 results are on record in PubChem BioAssay AID488973 (NMMLSC, 2010).

Structures are written as SMILES. Calls of active or inactive are those of the source.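 How the source made its calls: active means toxic dose over ten times the dose restoring drug killing, with toxic dose under 15 µM; inactive means the rest.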

For the assay, the system named is Jurkat/DNR viability with daunorubicin, trypan blue, 7 d. As to the kind of experiment: chemoreversal in ABCB1 cells, dose response, ABC transporter inhibitor project, paired ABCG2 counter-screen, SAR hit validation (AID 488973). The following applies: for CC50: measured here: toxicity without chemotherapeutic (TD50). A digest of the protocol:
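Assay system: ABCB1-expressing drug-resistant Jurkat/DNR cells. Input: 100,000 cells per mL. Reagent: daunorubicin as selective agent at a fixed amount. Doses: 0.1–100 µM compound series. Timing: 7 d compound exposure. Technique: cell counting after trypan blue staining. Read-out: CR50 compared with TD50.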

Turning to `COc1ccc(-c2cc3nc(C)c(C)c(N4CCN(C(=O)c5ccco5)CC4)n3n2)cc1`, the EC50 was 0.53 µM and the CC50 was above 100 µM.
On the same counts, the results for `O=C(c1ccoc1)N1CCN(c2cc(-c3ccco3)nc3cc(-c4ccccc4)nn23)CC1` are 0.55 µM (inactive) and 5.52 µM.
On the same counts, the results for `COc1cc(OC)cc(-c2cc3nc(C)c(C)c(N4CCN(C(=O)c5ccoc5)CC4)n3n2)c1` are 0.1 µM (inactive) and 9.52 µM.
In the same order, the values of `O=C(Cc1ccccc1)N1CCN(c2cc(-c3ccccc3)nc3cc(-c4cccc(Cl)c4)nn23)CC1` are 0.51 µM and 17.8 µM.
With `Cc1ccc(-c2cc3nc(-c4ccccc4)cc(N4CCN(C(=O)c5ccoc5)CC4)n3n2)cc1`, the EC50 was 0.29 µM (inactive) and the CC50 is 5.77 µM.
On the same counts, the results for `COc1cccc(-c2cc(N3CCN(C(=O)c4ccoc4)CC3)n3nc(-c4cccc(OC)c4)cc3n2)c1` are 0.03 µM (inactive) and 7.93 µM.
On the same counts, the results for `Cc1cc(N2CCN(C(=O)c3ccco3)CC2)n2nc(C)c(-c3ccccc3)c2n1` are 3.58 µM (inactive) and 3.31 µM.
In the same order, the values of `O=C(c1ccco1)N1CCN(c2cc(-c3ccccc3)nc3cc(-c4cccc(Cl)c4)nn23)CC1` are 0.7 µM (inactive) and 3.18 µM.
Take `Cc1nc2cc(-c3cccc(Cl)c3)nn2c(N2CCN(C(=O)c3ccoc3)CC2)c1C`: the EC50 was 0.51 µM (inactive) and the cytotoxic concentration (CC50) was found to be 5.33 µM.
On the same counts, the results for `Cc1nc2cc(-c3ccc4c(c3)OCO4)nn2c(N2CCN(C(=O)c3ccoc3)CC2)c1C` are 0.13 µM and above 100 µM.
In the same order, the values of `Cc1nc2cc(-c3cccc(Cl)c3)nn2c(N2CCN(C(=O)c3ccsc3)CC2)c1C` are 1.13 µM (inactive) and 10.1 µM.
On the same counts, the results for `Cc1nc2ncnn2c(N2CCN(C(=O)c3ccco3)CC2)c1Cc1ccccc1` are 12.3 µM (inactive) and above 100 µM.
`COc1ccc(-c2cc3nc(C)c(C)c(N4CCN(C(C)=O)CC4)n3n2)cc1`: the EC50 is 6 µM and the CC50 was 105 µM.
With `COc1ccc(-c2cc3nc(-c4ccccc4)cc(N4CCN(C(=O)c5ccsc5)CC4)n3n2)cc1`, the EC50 is 0.14 µM (inactive) and the half-maximal cytotoxic concentration (CC50) was 4.9 µM.
On the same counts, the results for `COc1cccc(-c2cc3nc(C)c(C)c(N4CCN(C(=O)c5ccoc5)CC4)n3n2)c1` are 0.82 µM and above 100 µM.
Consider `O=C(c1ccncc1)N1CCN(c2cc(-c3ccccc3)nc3cc(-c4cccc(Cl)c4)nn23)CC1`, for which the EC50 is 0.25 µM (inactive) and the CC50 was 10.9 µM.
In the same order, the values of `O=C(c1ccco1)N1CCN(c2cc(-c3ccccc3)nc3cc(-c4cccc(F)c4)nn23)CC1` are 0.58 µM (inactive) and 2.16 µM.
In the same order, the values of `CC(=O)N1CCN(c2c(C)c(C)nc3cc(-c4cccc(F)c4)nn23)CC1` are 19.8 µM (inactive) and above 100 µM.
In the same order, the values of `Cc1cc(N2CCN(C(=O)c3ccco3)CC2)n2nc(-c3ccccc3)nc2n1` are 4.92 µM (inactive) and 11.8 µM.
`O=C(c1ccoc1)N1CCN(c2cc(-c3cccnc3)nc3cc(-c4cccc(Cl)c4)nn23)CC1`: the EC50 is 0.2 µM (inactive) and the half-maximal cytotoxic concentration (CC50) was 5.33 µM.
In the same order, the values of `COc1ccc(-c2cc3nc(-c4ccccc4)cc(N4CCN(C(=O)c5ccoc5)CC4)n3n2)cc1` are 0.23 µM (inactive) and 5.54 µM.
On the same counts, the results for `COc1ccc(-c2[nH]nc3nc(N4CCN(C(=O)c5ccoc5)CC4)cc(C(F)(F)F)c23)cc1` are 0.33 µM (inactive) and 0.455 µM.
On to `COc1cccc(C(=O)N2CCN(c3cc(-c4ccccc4)nc4cc(-c5cccc(Cl)c5)nn34)CC2)c1`, for which the EC50 is 0.35 µM and the CC50 is above 100 µM.
In the same order, the values of `COc1cccc(-c2cc3nc(-c4ccco4)cc(N4CCN(C(=O)c5ccoc5)CC4)n3n2)c1` are 0.47 µM (inactive) and 5.52 µM.
Turning to `O=C(c1ccco1)N1CCN(c2c3c(nc4cc(-c5cccc(F)c5)nn24)CCCC3)CC1`, the EC50 was 2.94 µM (inactive) and the half-maximal cytotoxic concentration (CC50) is 5.32 µM.
In the same order, the values of `O=C(c1ccoc1)N1CCN(c2cc(-c3ccccc3)nc3cc(-c4ccncc4)nn23)CC1` are 1.52 µM (inactive) and 9.52 µM.
On the same counts, the results for `Cc1cc(N2CCN(C(=O)c3ccco3)CC2)n2nc(-c3ccc(F)cc3)cc2n1` are 5.33 µM (inactive) and 4.2 µM.
Consider `COc1ccccc1-c1cc2nc(-c3ccccc3)cc(N3CCN(C(=O)c4ccoc4)CC3)n2n1`, for which the EC50 is 0.45 µM (inactive) and the CC50 worked out at 4.37 µM.
On the same counts, the results for `Cc1nc2cc(-c3cccc(Cl)c3)nn2c(N2CCN(C(=O)c3ccco3)CC2)c1C` are 1.58 µM and above 100 µM.
On the same counts, the results for `O=C(C1CCCO1)N1CCN(c2c3c(nc4cc(-c5cccc(F)c5)nn24)CCCC3)CC1` (centres undefined) are 3.58 µM (inactive) and 12.3 µM.
Consider `O=C(c1ccco1)N1CCN(c2cc(Cc3ccccc3)nc3cc(-c4cccc(Cl)c4)nn23)CC1`, for which the EC50 was 1.41 µM (inactive) and the cytotoxic concentration (CC50) amounted to 8.47 µM.
As for `O=C(c1ccoc1)N1CCN(c2cc(-c3ccncc3)nc3cc(-c4cccc(Cl)c4)nn23)CC1`, the EC50 was 0.6 µM (inactive) and the CC50 is 13.5 µM.
In the same order, the values of `O=C(c1ccoc1)N1CCN(c2cc(-c3ccco3)nc3cc(-c4cccc(Cl)c4)nn23)CC1` are 0.53 µM (inactive) and 8.53 µM.
On the same counts, the results for `COc1cccc(-c2cc3nc(C)c(C)c(N4CCN(Cc5ccco5)CC4)n3n2)c1` are 0.02 µM and above 100 µM.
In the same order, the values of `COc1ccc(-c2cc3nc(-c4ccccc4)cc(N4CCN(C(=O)c5ccccc5)CC4)n3n2)cc1` are 0.19 µM and 16.9 µM.
As to `O=C(c1cccnc1)N1CCN(c2cc(-c3ccccc3)nc3cc(-c4cccc(Cl)c4)nn23)CC1`, the EC50 is 0.17 µM (inactive) and the half-maximal cytotoxic concentration (CC50) turned out to be 4.72 µM.
In the same order, the values of `Cc1nc2cc(-c3ccc(F)cc3)nn2c(N2CCN(C(=O)c3ccco3)CC2)c1C` are 1.82 µM (inactive) and 5.33 µM.
